Assay results taken from ChEMBL document CHEMBL3576788, “Dual-Mode HDAC Prodrug for Covalent Modification and Subsequent Inhibitor Release” (J Med Chem, 2015).
Substitutions are numbered along the chain they refer to. Calls of active or inactive are those of the source. No cut-off for these calls is given here.

Columns and labels:
[1] = molecular target: T1, Histone deacetylase 8 (Homo sapiens) (UniProt Q9BY41); experiment: Binding affinity to human wild type HDAC8 assessed as loss of activity at 2 to 10 uM by Fluor-de-Lys activity assay
T1 sequence (whole entry): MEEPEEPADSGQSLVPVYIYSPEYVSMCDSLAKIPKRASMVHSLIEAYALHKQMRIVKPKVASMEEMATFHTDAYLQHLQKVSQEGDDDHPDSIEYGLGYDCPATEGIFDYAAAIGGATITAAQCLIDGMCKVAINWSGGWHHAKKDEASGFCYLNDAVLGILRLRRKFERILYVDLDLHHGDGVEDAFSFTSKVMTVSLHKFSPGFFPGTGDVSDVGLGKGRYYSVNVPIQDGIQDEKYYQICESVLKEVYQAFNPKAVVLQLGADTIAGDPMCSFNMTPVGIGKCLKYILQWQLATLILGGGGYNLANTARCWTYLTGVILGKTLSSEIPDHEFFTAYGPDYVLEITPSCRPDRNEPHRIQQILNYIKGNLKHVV

Histone deacetylase 3 = Histone deacetylase 3 (Homo sapiens, UniProt O15379); experiment: Inhibition of human recombinant HDAC3 using MAZ1600 as fluorogenic substrate measured every 5 mins by optimized homogenous fluorescence based assay
Sequence of Histone deacetylase 3 (O15379 whole entry): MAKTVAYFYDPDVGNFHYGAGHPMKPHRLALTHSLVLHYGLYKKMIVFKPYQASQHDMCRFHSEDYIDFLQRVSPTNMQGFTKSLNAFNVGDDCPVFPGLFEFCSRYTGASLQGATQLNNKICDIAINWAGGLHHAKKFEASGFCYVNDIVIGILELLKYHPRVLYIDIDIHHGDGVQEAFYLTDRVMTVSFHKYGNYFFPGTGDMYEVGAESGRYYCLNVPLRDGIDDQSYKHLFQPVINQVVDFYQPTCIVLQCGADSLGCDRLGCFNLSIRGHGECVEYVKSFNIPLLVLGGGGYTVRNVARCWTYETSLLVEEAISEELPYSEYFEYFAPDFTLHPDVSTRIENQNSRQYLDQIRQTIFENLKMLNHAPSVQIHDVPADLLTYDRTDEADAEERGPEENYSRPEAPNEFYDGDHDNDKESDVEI

Histone deacetylase 2 = Histone deacetylase 2 (Homo sapiens, UniProt Q92769); experiment: Inhibition of human recombinant HDAC2 using MAZ1600 as fluorogenic substrate measured every 5 mins by optimized homogenous fluorescence based assay
Sequence of Histone deacetylase 2 (Q92769 whole entry): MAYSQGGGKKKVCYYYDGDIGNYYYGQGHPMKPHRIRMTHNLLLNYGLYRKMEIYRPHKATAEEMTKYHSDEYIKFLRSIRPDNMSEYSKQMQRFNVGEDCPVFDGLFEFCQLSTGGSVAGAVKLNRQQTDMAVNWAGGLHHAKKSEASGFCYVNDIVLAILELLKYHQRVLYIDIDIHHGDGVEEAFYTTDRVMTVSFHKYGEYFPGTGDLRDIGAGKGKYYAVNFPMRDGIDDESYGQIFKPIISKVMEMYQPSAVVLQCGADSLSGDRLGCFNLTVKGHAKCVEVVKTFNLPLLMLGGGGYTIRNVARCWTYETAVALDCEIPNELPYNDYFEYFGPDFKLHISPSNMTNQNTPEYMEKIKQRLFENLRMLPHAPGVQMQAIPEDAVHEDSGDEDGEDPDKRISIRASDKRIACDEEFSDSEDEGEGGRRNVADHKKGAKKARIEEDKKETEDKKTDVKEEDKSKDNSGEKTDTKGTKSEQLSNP

[2] = Cytotoxicity against mouse NIH/3T3 cells assessed as cell proliferation at 50 uM after 70 hrs by MTS assay; type: cell-based; conditions: nih3t3, 70 h
In short: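 NIH/3T3 cells in DMEM + 10% FBS, seeded at 5000 cells/well and allowed to attach for 16 h at 37 °C, 5% CO2. Then exposed to compound for 70 h. MTS reagent added for 2 h, absorbance at 490 nm. Triplicate wells, 2–3 trials.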

[3] = Prodrug activation assessed as GSH reactivity in HEPES buffer at pH 7.4 by LC-MS analysis
In short: (§1)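 Compound incubated with GSH (2 mM, 2 equiv) in 50 mM HEPES, pH 7.4, for 2 h at 37 °C. Products resolved by analytical HPLC, with peak identities assigned by LC-MS from retention times.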

Jurkat [4] = experiment: Cytotoxicity against human Jurkat cells assessed as cell proliferation at 50 uM after 70 hrs by MTS assay; type: functional, cell-based
In short: (§2)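 HH and Jurkat cells in RPMI 1640 + 10% FBS, seeded at 20 000 cells/well. Exposed directly to compound (0.5–128 μM) for 70 h. MTS reagent added for 4 h at 37 °C, absorbance at 490 nm. Each concentration run in triplicate, 2–3 trials.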

[5] = molecular target: T2, Protein deacetylase HDAC6 (Homo sapiens, UniProt Q9UBN7); experiment: Inhibition of human recombinant HDAC6 using MAZ1600 as fluorogenic substrate measured every 5 mins by optimized homogenous fluorescence based assay
T2 sequence (Q9UBN7 whole entry): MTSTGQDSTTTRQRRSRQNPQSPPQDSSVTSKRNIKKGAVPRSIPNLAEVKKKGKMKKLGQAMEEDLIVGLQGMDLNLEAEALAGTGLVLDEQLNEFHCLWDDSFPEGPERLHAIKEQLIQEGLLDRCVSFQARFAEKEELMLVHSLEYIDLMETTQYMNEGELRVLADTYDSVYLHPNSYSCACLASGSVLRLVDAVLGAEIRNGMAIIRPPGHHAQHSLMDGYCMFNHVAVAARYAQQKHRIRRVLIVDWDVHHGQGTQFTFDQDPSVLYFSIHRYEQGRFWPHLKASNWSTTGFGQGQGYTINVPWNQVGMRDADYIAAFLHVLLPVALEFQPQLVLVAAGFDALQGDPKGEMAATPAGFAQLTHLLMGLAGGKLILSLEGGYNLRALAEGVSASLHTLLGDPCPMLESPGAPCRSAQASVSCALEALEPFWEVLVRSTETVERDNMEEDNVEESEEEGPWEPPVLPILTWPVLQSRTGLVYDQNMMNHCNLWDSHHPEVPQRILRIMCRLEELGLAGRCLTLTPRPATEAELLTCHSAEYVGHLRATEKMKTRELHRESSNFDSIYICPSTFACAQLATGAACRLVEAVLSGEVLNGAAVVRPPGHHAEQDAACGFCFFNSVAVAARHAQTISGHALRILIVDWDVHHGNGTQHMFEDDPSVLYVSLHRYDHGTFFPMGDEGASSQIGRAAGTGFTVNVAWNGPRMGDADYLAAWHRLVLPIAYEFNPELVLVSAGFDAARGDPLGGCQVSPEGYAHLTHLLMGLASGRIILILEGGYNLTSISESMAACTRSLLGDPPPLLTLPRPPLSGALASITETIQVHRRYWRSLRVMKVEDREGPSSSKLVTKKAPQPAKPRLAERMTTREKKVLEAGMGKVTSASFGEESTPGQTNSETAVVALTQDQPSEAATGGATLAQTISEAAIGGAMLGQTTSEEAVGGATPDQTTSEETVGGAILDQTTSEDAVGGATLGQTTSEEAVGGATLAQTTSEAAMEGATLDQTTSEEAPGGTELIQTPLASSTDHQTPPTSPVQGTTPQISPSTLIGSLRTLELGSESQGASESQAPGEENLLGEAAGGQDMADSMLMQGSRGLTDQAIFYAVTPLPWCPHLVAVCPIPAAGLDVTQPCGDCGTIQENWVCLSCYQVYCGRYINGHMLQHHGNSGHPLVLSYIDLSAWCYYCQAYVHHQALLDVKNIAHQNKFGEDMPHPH

Histone deacetylase 1 = Histone deacetylase 1 (Homo sapiens, UniProt Q13547); experiment: Inhibition of human recombinant HDAC1 using MAZ1600 as fluorogenic substrate measured every 5 mins by optimized homogenous fluorescence based assay
Sequence of Histone deacetylase 1 (Q13547 whole entry): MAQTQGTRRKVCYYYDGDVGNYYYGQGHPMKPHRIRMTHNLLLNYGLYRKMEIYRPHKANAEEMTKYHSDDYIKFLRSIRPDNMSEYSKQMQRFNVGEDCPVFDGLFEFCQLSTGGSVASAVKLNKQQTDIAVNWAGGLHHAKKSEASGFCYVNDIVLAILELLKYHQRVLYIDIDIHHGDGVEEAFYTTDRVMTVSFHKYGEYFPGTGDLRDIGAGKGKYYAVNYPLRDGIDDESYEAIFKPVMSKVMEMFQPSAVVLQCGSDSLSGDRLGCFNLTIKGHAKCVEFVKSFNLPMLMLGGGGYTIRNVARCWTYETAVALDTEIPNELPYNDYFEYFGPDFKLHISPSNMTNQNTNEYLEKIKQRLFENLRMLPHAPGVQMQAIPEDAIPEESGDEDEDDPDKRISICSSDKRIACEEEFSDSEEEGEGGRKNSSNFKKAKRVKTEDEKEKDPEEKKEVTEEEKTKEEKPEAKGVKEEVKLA

Histone deacetylase 8 [6] = molecular target: T3, Histone deacetylase 8 (Homo sapiens, UniProt Q9BY41); experiment: Inhibition of human recombinant HDAC8 using MAZ1675 as fluorogenic substrate measured every 5 mins by optimized homogenous fluorescence based assay
T3 sequence (Q9BY41 whole entry): T1 sequence (whole entry)

HH [7] = experiment: Cytotoxicity against human HH cells assessed as cell proliferation at 50 uM after 70 hrs by MTS assay; type: functional, cell-based; in short: as §2
[8] = tested on: T4, Histone deacetylase 8 (Homo sapiens), Q9BY41 [C153A]; experiment: Binding affinity to human HDAC8 C153A mutant assessed as loss of activity at 2 to 10 uM by Fluor-de-Lys activity assay
T4 sequence (whole entry): T1 sequence (whole entry) with C153A
In short: (§3)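 Same as the wild-type method, but using the C153A HDAC8 mutant at 2 μM to start the reaction. Zn2+-reconstituted enzyme; 150 μM Fluor-de-Lys substrate with inhibitor at 30 °C, pH 8.0. Time-point aliquots quenched with trypsin/TSA. Product/substrate fluorescence ratio (ex 340, em 450/380 nm) gives progress curves.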

[9] = Retention time of the compound in HEPES buffer treated with SAHA-TAP at pH 7.4 by LC-MS analysis in presence of GSH; type: physicochemical; in short: as §1
[10] = Stability in human plasma assessed as compound remaining after 2 hrs by HPLC analysis; type: ADME, cell-free; conditions: read-out: Stability
In short: (§4)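 Pooled normal human plasma pre-warmed 2 min at 37 °C, spiked from a 5.0 mM DMSO stock, run in duplicate. Aliquots taken at 0–120 min, quenched with ACN, centrifuged and filtered. Analysed by reverse-phase C18 HPLC; percent parent is peak area relative to the 0 min sample.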

[11] = Cytotoxicity against mouse NIH/3T3 cells assessed as cell proliferation after 70 hrs by MTS assay; type: ADME, cell-based; conditions: NIH3T3, 70 h
Histone deacetylase 8 [12] = molecular target: T3, Histone deacetylase 8; experiment: (§5) Reversible-time dependent inhibition of human wild type HDAC8 by Fluor-de-Lys activity assay; conditions: read-out: Ki(app)
[13] = molecular target: T1, Histone deacetylase 8 (Homo sapiens); experiment: as §5; conditions: TDE = time-dependent effect
[14] = Stability of the compound assessed as trypsin (unknown origin)-mediated drug degradation measured as compound remaining after 2 hrs by biochemical assay; type: ADME; conditions: human, read-out: Stability
[15] = Aqueous stability in 50 mM HEPES buffer at pH 7.4 by HPLC chromatogram; type: physicochemical
In short: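 Compound in 50 mM HEPES, pH 7.4, analysed by analytical HPLC right after preparation and again after 24 h at 37 °C, with no thiol present. Stability is read from the parent peak.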

Jurkat [16] = experiment: Effect on alpha-actin level in human Jurkat cells at 6 to 20 uM after 4 hrs by Western blot analysis; type: ADME, cell-based
In short: (§6)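 Log-phase HH or Jurkat cells at 70% confluence treated 4 h, harvested, lysed in RIPA with protease inhibitors. Protein normalised by BCA, run on 10% SDS-PAGE and blotted to PVDF. Probed with anti-actin–HRP (plus acetylated-tubulin and tubulin antibodies) and detected by chemiluminescence.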

[17] = molecular target: T1, Histone deacetylase 8 (Homo sapiens); experiment: Binding affinity to human wild type HDAC8 assessed as retention time for protein fragment after 60 mins of treatment in presence of trypsin (reference value: 84.5 mins)
In short: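 Recombinant human WT HDAC8 (1.7 μM) incubated with 12 equiv compound (20 μM) for 60 min at 37 °C. Protein isolated by SDS-PAGE, reduced (DTT, 56 °C) and alkylated (iodoacetamide), trypsin-digested overnight at 37 °C. Peptides separated on C18 with a 5–60% ACN gradient and detected by LC-MS/MS.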

[18] = molecular target: T1, Histone deacetylase 8 (Homo sapiens)
Albumin = Albumin (Bos taurus, UniProt P02769); experiment: Stability of the compound assessed as bovine serum albumin-mediated drug degradation measured as compound remaining after 2 hrs by biochemical assay; type: ADME; conditions: cattle, read-out: Stability
Sequence of Albumin (P02769 whole entry): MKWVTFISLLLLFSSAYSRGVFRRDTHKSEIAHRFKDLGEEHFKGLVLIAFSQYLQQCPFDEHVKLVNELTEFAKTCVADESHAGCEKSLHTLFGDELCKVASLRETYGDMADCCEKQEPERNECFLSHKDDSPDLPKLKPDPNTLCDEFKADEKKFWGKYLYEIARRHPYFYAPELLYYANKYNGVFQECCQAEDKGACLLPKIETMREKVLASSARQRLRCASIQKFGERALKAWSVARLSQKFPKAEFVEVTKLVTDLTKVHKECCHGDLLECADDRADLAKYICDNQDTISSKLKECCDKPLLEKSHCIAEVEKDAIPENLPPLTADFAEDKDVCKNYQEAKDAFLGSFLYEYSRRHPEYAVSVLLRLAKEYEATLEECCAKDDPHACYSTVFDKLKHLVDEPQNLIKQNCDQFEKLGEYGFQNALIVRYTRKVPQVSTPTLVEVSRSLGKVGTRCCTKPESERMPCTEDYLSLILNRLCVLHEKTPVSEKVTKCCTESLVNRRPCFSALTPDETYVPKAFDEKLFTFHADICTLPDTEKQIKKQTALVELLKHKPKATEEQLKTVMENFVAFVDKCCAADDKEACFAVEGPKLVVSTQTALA

HH [19] = experiment: Effect on alpha-actin level in human HH cells at 6 to 20 uM after 4 hrs by Western blot analysis; type: ADME, cell-based; in short: as §6
[20] = Stability in human plasma assessed as compound remaining after 1 hr by HPLC analysis; type: ADME, cell-free; conditions: read-out: Stability; in short: as §4
[21] = Retention time of the compound in HEPES buffer at pH 7.4 by LC-MS analysis in presence of GSH; type: physicochemical; in short: as §1
Jurkat [22] = experiment: Cytotoxicity against human Jurkat cells assessed as cell proliferation after 70 hrs by MTS assay; type: functional, cell-based
[23] = molecular target: T5, Histone deacetylase (Homo sapiens) (UniProt Q13547+O15379+Q9UBN7+Q92769+Q9UQL6+Q8WUI4+Q9BY41+Q96DB2+P56524+Q9UKV0+Q969S8); conditions: HH, 6 to 20 uM
[24] = tested on: T4, Histone deacetylase 8 (Homo sapiens), Q9BY41 [C153A]; experiment: Time-dependent inhibition of human HDAC8 C153A mutant by Fluor-de-Lys activity assay; in short: as §3
[25] = molecular target: T5, Histone deacetylase (Homo sapiens); conditions: Jurkat, 6 to 20 uM
HH [26] = experiment: Cytotoxicity against human HH cells assessed as cell proliferation after 70 hrs by MTS assay; type: functional, cell-based
[27] = molecular target: T1, Histone deacetylase 8 (Homo sapiens); experiment: Binding affinity to human wild type HDAC8 assessed as loss of activity measured with in 0.5 hrs by Fluor-de-Lys activity assay

O=C(CCCCCCC(=O)Nc1ccccc1)NOCc1ccccc1
inhibition [1]: inactive | IC50 (Histone deacetylase 3): > 10 µM | IC50 (Histone deacetylase 2): > 10 µM | Activity [2]: Non-toxic | Activity [3]: Not Active | inhibition (Jurkat [4]): inactive | IC50 [5]: > 10 µM | IC50 (Histone deacetylase 1): > 10 µM | IC50 (Histone deacetylase 8 [6]): > 10 µM | inhibition (HH [7]): inactive | inhibition [8]: inactive

O=C(CCCCCCC(=O)Nc1ccccc1)NO [VORINOSTAT]
Retention_time [9]: 10.7 min | remaining at 2 h [10]: 55%

CC1=C(C)C(=O)C(CONC(=O)CCCCCCC(=O)Nc2ccccc2)=C(C)C1=O
EC50 [11]: 9.37 µM | Ki (Histone deacetylase 8 [12]): 7 µM | inhibition [13]: tde | remaining at 2 h [14]: > 95% | IC50 (Histone deacetylase 3): 0.149 µM | IC50 (Histone deacetylase 2): 0.255 µM | Stability [15]: > 97% | Activity (Jurkat [16]): Non-toxic | Retention time [17]: 88.5 min | remaining at 2 h [10]: 52% | K1/2 [18]: 8 µM | remaining at 2 h (Albumin): > 95% | Activity (HH [19]): Non-toxic | remaining at 1 h [20]: 72% | Retention_time [21]: 14.7 min | IC50 [5]: 0.023 µM | IC50 (Histone deacetylase 1): 0.371 µM | IC50 (Histone deacetylase 8 [6]): 3.84 µM | EC50 (Jurkat [22]): 6.05 µM | inhibition [23]: Active | TDI [24]: inactive | inhibition [25]: Active | EC50 (HH [26]): 3.38 µM | inhibition [27]: Active

C=C1C(=O)C(C)=C(C)C(=O)C1(C)SC[C@H](NC(=O)CC[C@H](N)C(=O)O)C(=O)NCC(=O)O (stereo partly drawn)
Retention_time [9]: 10.5 min
